For series [1] the following is noted: 45-day study, female rats; ref Aqil et al., 2014; cited from earlier work.
Series [2] can be described thus: OH-PCB disposition in serum and tissues by GC-MS/MS. Type of series: in vivo, Sprague-Dawley rats. The following applies: for detection in serum, brain, liver, and lung / rank order of levels across serum and tissues: male rats, 28 days of 4-52 implant exposure. Put shortly: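 Male Sprague-Dawley rats received a subcutaneous polymeric implant (1.3 ± 0.1 mg/g body weight) on the back at PND 28, loaded at 0, 1, 5 or 10% (w/w) test compound, for 28 days. Tissues (n=8/group) were homogenized in 2-propanol and liquid-liquid extracted, with surrogate-recovery and internal-standard correction. LOD came from sham tissues (mean + t0.01 × SD).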

For series [3], the system named is Sprague-Dawley rats. Kind of series: Histopathology. Type of series: in vivo. The following applies: for prevalence of minimal liver inflammation (% of evaluated slides): sham 37.5%. Put shortly: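 After 28 days of implant exposure, brain, accessory lobe of right lung and left lateral liver lobe were formalin-fixed and H&E stained (8 rats/group, 2 per cohort, random). A veterinary pathologist scored brain regions (prefrontal cortex, striatum, hippocampus, cerebellum) and lung and liver for inflammation (any immune cells), hemorrhage, edema, necrosis, apoptosis and morphology. Brain was also scored for gliosis; lung and liver for extramedullary hematopoiesis.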

A short description of series [4]: In vivo exposure dosimetry: 4-52 remaining in retrieved subcutaneous implants. Further details: species or system Sprague-Dawley rats. The conditions noted are these: for In vivo exposure: 4-52 remaining in the implant / In vivo exposure: 4-52 remaining in the implant (%): subcutaneous implant, 28 days, male rats. In a few lines:
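Male rats carried s.c. implants (0, 1, 5 or 10% w/w; 1.3 ± 0.1 mg/g bw) from PND 28 for 28 days. Retrieved implants were dissolved in 10 mL DCM, diluted 3-fold and read by UV/Vis at 285 nm against a matrix-matched calibration curve. Internal dose was taken as total load minus remaining amount, assuming 100% bioavailability.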

Series [5] in a line: In vitro release from polymeric implants. The conditions noted are these: after 28 days.
The test system of series [6] is Sprague-Dawley rats. Put plainly: Open Field Test. The conditions noted are these: between the groups at any time epoch, two-way ANOVA. Type of series: in vivo. In a few lines:
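Implant-exposed rats (n=15/group) were tested blind during exposure days 24–28. The opaque rectangular arena (~5000 cm2, 50 cm walls) was divided into central and outer zones. Each rat started in the center and explored freely for 30 min on two consecutive days. Overhead video tracking recorded distance travelled in 5-min epochs. Analysis: two-way ANOVA.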

The subject of series [7] is Sprague-Dawley rats. Put plainly: Elevated Plus Maze. Type of series: in vivo.
Series [8] is described as follows: General toxicity assessment. Format: in vivo, Sprague-Dawley rats. In a few lines: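 Rats arrived at 21 days old and were acclimated 7 days. At PND 28, under isoflurane with 1 mg/kg s.c. meloxicam, they received s.c. implants with 0, 1, 5 or 10% w/w test compound (1.3 ± 0.1 mg/g bw), n=15/group. Surgical site and behaviour were checked daily for 5 days. At PND 56, blood was taken by cardiac puncture, rats were perfused with cold PBS and organs harvested.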

The subject of series [9] is Sprague-Dawley rats. Put plainly: Hole Board Test. Format: in vivo. Put shortly: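 Implant-exposed rats (n=15/group) were tested blind on exposure days 24–28. Each rat was released centrally for 5 min. Distance and head dips (ears passing through a hole) were video-tracked. Analysis: one-way ANOVA with Fisher's LSD; mean ± SD.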
The subject of series [10] is Sprague-Dawley rats. Kind of series: Y-maze. Format: in vivo.
The conditions of series [11]: rats, dip-coated implants; ref Aqil et al. (2014); cited from earlier work.
Another series relates to rats. The conditions noted are these: developmental exposure via the maternal diet, ref Boix et al., 2010; cited from earlier work.
The conditions of series [12]: administered orally with corn oil; ref Rostami and Juhasz, 2011; cited from earlier work.

Entries after “also recorded” stand apart in the source; their conditions may differ.

As for `Clc1cc(Cl)c(-c2cc(Cl)c(Cl)cc2Cl)cc1Cl` [PCB 153], the “released from polymeric implants in vivo” value in [1] is 73%.
With `Oc1cc(Cl)c(-c2cc(Cl)c(O)cc2Cl)cc1Cl` [4,4’-52, 4,4’-dihydroxy-2,2’,5,5’-tetrachlorobiphenyl], in [2] (after 4-52 implant exposure), the “detection in the brain” value is “only found in the medium and high-dose groups”; the “detection in the lung” value is “detected”; the “presence in the serum and liver” value was “present in the serum and liver from all exposure groups”. In series [2], the “detection in serum, brain, liver, and lung” value is “detected”; the “rank order of levels across serum and tissues” value was “serum > lung > liver > brain”.
Consider `Oc1cc(Cl)c(-c2cc(Cl)ccc2Cl)cc1Cl` [4-52, 2,2’,5,5’-tetrachlorobiphenyl-4-ol], for which the “levels in serum and tissues versus 4-52 dose” value in series [2] (all compartments) was “increased with increasing 4-52 doses”. Further, in series [2], the “detection in serum, brain, liver, and lung” value is listed as “detected”. Also, in [2], the “rank order of levels across serum and tissues” value is on record as “serum >> liver > lung > brain”. In the series on Sprague-Dawley rats [3] (exposed or sham rats, 28 days), the “histopathological evaluation of brain and lung” value is “no overt treatment-specific lesions”. Further, the “prevalence of minimal liver inflammation (% of evaluated slides)” value with Sprague-Dawley rats [3] (high dose group) was 75%; with Sprague-Dawley rats [3] (low dose group) it was 12.5%; in the series on Sprague-Dawley rats [3] (medium dose group), 25%. The “In vivo exposure: 4-52 remaining in the implant” value in [4] (High group, 10% load) is 0.80 ± 0.40 mg; in series [4] (Low group, 1% load), 0.06 ± 0.02 mg; in series [4] (Medium group, 5% load) it was 0.40 ± 0.20 mg. Also, the “In vivo exposure: 4-52 remaining in the implant (%)” value is listed as 6.9 ± 3.1% in series [4] (High group, 10% load); 5.8 ± 2.3% in [4] (Low group, 1% load); 6.3 ± 2.8% in series [4] (Medium group, 5% load). In addition, the “4-52 left in the implants after in vivo exposure” value in [4] (after 28 days of exposure, range over loads) is listed as 5.8-6.9%. Besides, the “In vitro release: 4-52 remaining in the implant (%)” value in series [5] (High group, 10% load) is listed as 5.2 ± 1.1%; in series [5] (Low group, 1% load), 3.4 ± 0.9%; in series [5] (Medium group, 5% load), 2.9 ± 1.8%. The “Open Field Test locomotor activity (travel distance) in 5 min epochs over 30 min” value in the series with Sprague-Dawley rats [6] was “no significant differences; also recorded: not altered”. For the same compound, the “Elevated Plus Maze time in the open arm” value in the series with Sprague-Dawley rats [7] (high group, did not reach statistical significance, p = 0.076) was “marginally increased”. The “Elevated Plus Maze time in the enclosed arm” value in the series with Sprague-Dawley rats [7] (high-exposed group vs sham, post hoc Fisher’s LSD, p = 0.043) is reported as “significantly decreased”. The “Elevated Plus Maze distance traveled in the enclosed arm” value in the series with Sprague-Dawley rats [7] (medium exposed group, post hoc Fisher’s LSD, p = 0.097) is reported as “trend of reduction; also recorded: decreased”. The implantation site result in [8] (end of 28-day study) was “no signs of adverse effects”. For the same compound, the “adverse outcomes throughout the study” value in series [8] (implants with 0, 1, 5 or 10% of 4-52, 28 days) is “No adverse outcomes”. Moreover, the body weight gain entry in series [8] (implants with 1, 5, 10% 4-52 vs sham, 28 days) is recorded as “No significant differences”. The other organ weights result in [8] (subcutaneous 4-52 exposure, 28 days) is “no significant effects; also recorded: no other organ weights were affected”. The “relative liver weight (% of body weight)” value in [8] (subcutaneous 4-52 exposure, 28 days, p < 0.001) is on record as “decreased dose-dependently; also recorded: significant decrease”. For the same compound, the “Hole Board Test total distance traveled” value with Sprague-Dawley rats [9] (exposed vs sham groups, one-way ANOVA, p = 0.297) is listed as “no significant differences”; in the series on Sprague-Dawley rats [9] (medium-exposed rats, post hoc Fisher’s LSD, p = 0.071), “slightly reduced; also recorded: trend of a decrease”. For the same compound, the “Hole Board Test number of head dipping” value in the series on Sprague-Dawley rats [9] (exposed vs sham groups, one-way ANOVA, p = 0.433) is listed as “no significant differences; also recorded: did not affect”. In addition, in the series on Sprague-Dawley rats [10] (all exposure groups, one-way ANOVA, p = 0.262), the “Y-maze percentage of spontaneous alternation” value is “no significant changes; also recorded: did not affect”. Moreover, the “Y-maze total distance traveled” value in the series on Sprague-Dawley rats [10] (all exposure groups, one-way ANOVA, p = 0.300) is given as “no significant changes”; in the series with Sprague-Dawley rats [10] (medium-exposed group vs sham, post hoc Fisher’s LSD, p = 0.067) it was “trend to decrease; also recorded: trend of a decrease”. Also, in the series on Sprague-Dawley rats [10] (all exposure groups, one-way ANOVA, p = 0.342), the “Y-maze number of total entries” value is given as “no significant changes”. In addition, in the series on Sprague-Dawley rats [10] (medium-exposed group vs sham, post hoc Fisher’s LSD, p = 0.087), the “Y-maze total number of entries” value is on record as “trend to decrease; also recorded: trend of a decrease”.
Regarding `Clc1ccc(-c2cc(Cl)c(Cl)c(Cl)c2)cc1Cl` [PCB 126], in series [11], the “liver weights compared to sham controls” value is “significantly increased”. For the same compound, the “released from polymeric implants in vivo” value in [1] was 49%.
In the case of `Clc1ccc(Cl)c(-c2cc(Cl)ccc2Cl)c1` [PCB 52, 2,2’,5,5’-Tetrachlorobiphenyl], in the series with rats, the Y-maze performance entry is on record as “did not affect” and the motor coordination entry is reported as “impaired”. For the same compound, the oral bioavailability rate in [12] is given as 52.9%.
